The test system of test [1] is Escherichia coli. The test is described as follows: Bactericidal activity against Escherichia coli ATCC 25922 with lipid composition of […], 15% phosphatidylglycerol and 5% cardiolipin by broth microdilution method. In kind it is functional. In a few lines: (§1)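 MBC by broth microdilution in the Gram-negative depolarization buffer (20 mM glucose, 5 mM HEPES, pH 7.3). Cells were incubated 24 h with incrementally varied ceragenin concentrations and plated on tryptic soy agar. MBC is the lowest concentration completely eradicating bacteria (detection limit 10 CFU/ml).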

The test system of test [2] is Klebsiella pneumoniae. Nature of the test: Bactericidal activity against Klebsiella pneumoniae ATCC 13883 with lipid composition of 82% phosphatidylethanolamine, 5% phosphatidylglycerol and 6% cardiolipin by broth microdilution method. In kind it is functional. In a few lines: as §1
For orientation: In broth dilution the organism is exposed to a series of concentrations in liquid medium.

A further test relates to Pseudomonas aeruginosa. The test is described as follows: Bactericidal activity against Pseudomonas aeruginosa ATCC 27852 with lipid composition of 60% phosphatidylethanolamine, 21% phosphatidylglycerol and 11% cardiolipin by broth microdilution method. In kind it is functional. In a few lines:
as §1

Test [3] relates to Escherichia coli. Nature of the test: Induction of inner membrane permeabilization of Escherichia coli ML-35p by ONPG hydrolysis based spectrophotometric assay. The format is functional, organism-based. In short, it runs like this: (§2)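 E. coli ML-35p grown overnight in TSB at 37°C, washed three times in 10 mM phosphate/0.1 M NaCl, pH 7.4. Diluted to 10^6 CFU/ml in the same buffer with 300 μg/ml TSB. Ceragenin or melittin 0–100 μg/ml, in duplicate. Outer membrane: 30 μM nitrocefin, A486. Inner membrane: 2.5 mM ONPG, A420. Read every 2 min for 60 min at 37°C with shaking.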

Test [4] deals with Escherichia coli. Nature of the test: Induction of outer membrane permeabilization of Escherichia coli ML-35p by nitrocefin permeation based spectrophotometric assay. In kind it is functional, organism-based. In a few lines:
as §2

For test [5], the system named is Paenibacillus polymyxa. Nature of the test: Bactericidal activity against Bacillus polymyxa ATCC 21830 with lipid composition of 60% phosphatidylethanolamine, 3% phosphatidylglycerol and 8% cardiolipin by broth microdilution method. In kind it is functional. In a few lines: (§3)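 Cells were incubated 24 h with incrementally varied ceragenin concentrations, then plated on tryptic soy agar. MBC is the lowest concentration completely eradicating bacteria (detection limit 10 CFU/ml).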

In test [6] the test system is Bacillus cereus. Nature of the test: Bactericidal activity against Bacillus cereus ATCC 11778 with lipid composition of 43% phosphatidylethanolamine, 40% phosphatidylglycerol and 17% cardiolipin by broth microdilution method. In kind it is functional. In a few lines:
as §3

Test [7] has as its system Enterococcus faecalis. Nature of the test: Bactericidal activity against Enterococcus faecalis ATCC 29212 with lipid composition of 0% phosphatidylethanolamine, 27% phosphatidylglycerol and 19% cardiolipin by broth microdilution method. In kind it is functional. In short, it runs like this: as §3
Test [8] concerns Staphylococcus epidermidis. The test is described as follows: Bactericidal activity against Staphylococcus epidermidis ATCC 35984 with lipid composition of 0% phosphatidylethanolamine, 90% phosphatidylglycerol and 1% cardiolipin by broth microdilution method. In kind it is functional. In a few lines: as §3
Test [9] concerns Staphylococcus aureus. The test is described as follows: Bactericidal activity against Staphylococcus aureus ATCC 25923 with lipid composition of 0% phosphatidylethanolamine, 67% phosphatidylglycerol and 19% cardiolipin by broth microdilution method. The format is functional. The note with it: in the assay text read “57% phosphatidylglycerol” for “67% phosphatidylglycerol”. In a few lines: as §3

Test [10] has as its system Staphylococcus aureus. Nature of the test: Bactericidal activity against methicillin-resistant Staphylococcus aureus ATCC BAA-41 with lipid composition of 0% phosphatidylethanolamine, 57% phosphatidylglycerol and 19% cardiolipin by broth microdilution method. The format is functional. In a few lines: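 Cells were incubated 24 h with stepwise-varied ceragenin concentrations, then each sample was plated on tryptic soy agar. MBC was taken as the lowest concentration giving complete kill (detection limit 10 CFU/ml).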

In test [11] the test system is Paenibacillus polymyxa. The test is described as follows: Induction of cytoplasmic membrane depolarization in Bacillus polymyxa ATCC 21830 with lipid composition of 60% phosphatidylethanolamine, 3% phosphatidylglycerol and 8% cardiolipin at MBC by DiS-C2 dye based fluorimetric assay. In kind it is functional. In a few lines:
(§4)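 Overnight TSB cultures (37°C) were washed three times in 250 mM sucrose, 5 mM MgSO4, 10 mM K phosphate, pH 7.0, and diluted to A600 0.085 with 1 μM DiS-C2(5). Dye loaded 7 min at room temperature, then 7 min at 37°C. Ceragenin added with stirring at 37°C; fluorescence (ex 600/em 660 nm) read every 30 s. Depolarization at 330 s is expressed as % of the maximal fluorescence increase at 4× MBC.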

In test [12] the test system is Bacillus cereus. The test is described as follows: Induction of cytoplasmic membrane depolarization in Bacillus cereus ATCC 11778 with lipid composition of 43% phosphatidylethanolamine, 40% phosphatidylglycerol and 17% cardiolipin at MBC by DiS-C2 dye based fluorimetric assay. In kind it is functional. In short, it runs like this: as §4
Test [13] deals with Enterococcus faecalis. The test is described as follows: Induction of cytoplasmic membrane depolarization in Enterococcus faecalis ATCC 29212 with lipid composition of 0% phosphatidylethanolamine, 27% phosphatidylglycerol and 19% cardiolipin at MBC by DiS-C2 dye based fluorimetric assay. In kind it is functional. In a few lines:
as §4

In test [14] the test system is Staphylococcus epidermidis. Nature of the test: Induction of cytoplasmic membrane depolarization in Staphylococcus epidermidis ATCC 35984 with lipid composition of 0% phosphatidylethanolamine, 90% phosphatidylglycerol and 1% cardiolipin at MBC by DiS-C2 dye based fluorimetric assay. The format is functional. In short, it runs like this:
as §4

Test [15] relates to Staphylococcus aureus. Nature of the test: Induction of cytoplasmic membrane depolarization in Staphylococcus aureus ATCC 25923 with lipid composition of 0% phosphatidylethanolamine, 57% phosphatidylglycerol and 19% cardiolipin at MBC by DiS-C2 dye based fluorimetric assay. In kind it is functional. In short, it runs like this:
as §4

The subject of test [16] is Staphylococcus aureus. Nature of the test: Induction of cytoplasmic membrane depolarization in Staphylococcus aureus ATCC BAA-41 with lipid composition of 0% phosphatidylethanolamine, 57% phosphatidylglycerol and 19% cardiolipin at MBC by DiS-C2 dye based fluorimetric assay. The format is functional. In short, it runs like this: as §4
For test [17], the system named is Klebsiella pneumoniae. Nature of the test: Induction of outer membrane permeabilization of Klebsiella pneumoniae ATCC 13883 at MBC by DiS-C2 dye based fluorimetric assay. The format is functional, organism-based. In short, it runs like this:
(§5)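 Overnight TSB cultures (37°C), washed three times in TSB, then suspended in 20 mM glucose/5 mM HEPES, pH 7.3, at A600 0.085 with 1 μM DiS-C2(5). Equilibrated about 60 min at 37°C to a stable baseline. EDTA or ceragenin added; fluorescence (ex 600/em 660 nm) read every 30 s with stirring at 37°C. A fluorescence drop indicates outer-membrane permeabilization and dye uptake.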

Test [18] relates to Escherichia coli. The test is described as follows: Induction of outer membrane permeabilization of Escherichia coli ATCC 25922 at MBC by DiS-C2 dye based fluorimetric assay. In kind it is functional, organism-based. In a few lines:
as §5

In test [19] the test system is Escherichia coli. Nature of the test: Induction of inner membrane permeabilization of Escherichia coli ML-35p at 100 ug/ml by ONPG hydrolysis based spectrophotometric assay.

Values after ≈ are worked out from the molar mass of the structure shown. Active and inactive are the calls of the source.

For the molecule `CCCCCCCCNCCC[C@@H](C)[C@H]1CC[C@H]2[C@@H]3[C@H](OCCCN)C[C@@H]4C[C@H](OCCCN)CC[C@]4(C)[C@H]3C[C@H](OCCCN)[C@]12C`, the minimal bactericidal concentration (MBC) against Escherichia coli [1] came out at 1.5 µg/mL (≈ 2.22 µM); in the test on Klebsiella pneumoniae [2], 2.5 µg/mL (≈ 3.69 µM); against Pseudomonas aeruginosa, 3.5 µg/mL (≈ 5.17 µM); with Paenibacillus polymyxa [5], 2.5 µg/mL (≈ 3.69 µM); with Bacillus cereus [6], 1 µg/mL (≈ 1.48 µM); in the test on Enterococcus faecalis [7] it was 5.5 µg/mL (≈ 8.12 µM). The minimal bactericidal concentration (MBC) was 1 µg/mL (≈ 1.48 µM) in test [8], 2.5 µg/mL (≈ 3.69 µM) against Staphylococcus aureus [9] and 2 µg/mL (≈ 2.95 µM) with Staphylococcus aureus [10]. The result in the test with Escherichia coli [3] was Active. The Activity result in the test with Escherichia coli [4] was “Dose-dependent effect”; with Paenibacillus polymyxa [11], 88.4%; with Bacillus cereus [12], 86.7%; in the test with Enterococcus faecalis [13], 74%; in test [14], 25%; with Staphylococcus aureus [15] it was 41.5%. For the same molecule, the Activity with Staphylococcus aureus [16] came to 45.8%.

Regarding `CC[C@H](C)[C@H](NC(=O)CN)C(=O)NCC(=O)N[C@@H](C)C(=O)N[C@H](C(=O)N[C@@H](CC(C)C)C(=O)N[C@@H](CCCCN)C(=O)N[C@H](C(=O)N[C@@H](CC(C)C)C(=O)N[C@H](C(=O)N[C@H](C(=O)NCC(=O)N[C@@H](CC(C)C)C(=O)N1CCC[C@H]1C(=O)N[C@@H](C)C(=O)N[C@@H](CC(C)C)C(=O)N[C@H](C(=O)N[C@@H](CO)C(=O)N[C@@H](Cc1c[nH]c2ccccc12)C(=O)N[C@H](C(=O)N[C@@H](CCCCN)C(=O)N[C@@H](CCCNC(=N)N)C(=O)N[C@@H](CCCCN)C(=O)N[C@@H](CCCNC(=N)N)C(=O)N[C@@H](CCC(N)=O)C(=O)N[C@@H](CCC(N)=O)C(N)=O)[C@@H](C)CC)[C@@H](C)CC)[C@@H](C)O)[C@@H](C)O)C(C)C)C(C)C`, the result with Escherichia coli [4] was Active.

Take `C[C@H](CCCO)[C@H]1CC[C@H]2[C@@H]3[C@H](OCCCN)C[C@@H]4C[C@H](OCCCN)CC[C@]4(C)[C@H]3C[C@H](OCCCN)[C@]12C`: the minimum bactericidal concentration (MBC) in the test on Escherichia coli [1] worked out at 10 µg/mL (≈ 17.7 µM); with Klebsiella pneumoniae [2], 12.5 µg/mL (≈ 22.1 µM); against Pseudomonas aeruginosa it was 12 µg/mL (≈ 21.2 µM); in the test with Paenibacillus polymyxa [5], 15 µg/mL (≈ 26.5 µM); against Bacillus cereus [6] it was 7 µg/mL (≈ 12.4 µM); in the test on Enterococcus faecalis [7], 50 µg/mL (≈ 88.4 µM). The minimum bactericidal concentration (MBC) is 12 µg/mL (≈ 21.2 µM) in test [8], 35 µg/mL (≈ 61.9 µM) against Staphylococcus aureus [9] and 19 µg/mL (≈ 33.6 µM) in the test on Staphylococcus aureus [10]. Further, the result in the test with Klebsiella pneumoniae [17] and in the test on Escherichia coli [18] was Active. Besides, the Activity result is “Dose-dependent effect” in the test with Escherichia coli [4]; 96.6% with Paenibacillus polymyxa [11]; 84.7% with Bacillus cereus [12]; 80.6% with Enterococcus faecalis [13]; 60.1% in test [14]; 82.8% in the test with Staphylococcus aureus [15]. In addition, the Activity in the test with Staphylococcus aureus [16] was 39%. Further, the outcome with Escherichia coli [19] was inactive.

Take `C[C@H](CCCNCCCNCCCN)[C@H]1CC[C@H]2[C@@H]3[C@H](OCCCN)C[C@@H]4C[C@H](OCCCN)CC[C@]4(C)[C@H]3C[C@H](OCCCN)[C@]12C`: the Activity result with Escherichia coli [4] was “Dose-dependent effect”; with Paenibacillus polymyxa [11] it was 39.6%; with Bacillus cereus [12], 79.7%; in the test with Enterococcus faecalis [13], 77.2%; in test [14], 26.3%; in the test on Staphylococcus aureus [15] it was 39.8%. This molecule yielded an Activity in the test on Staphylococcus aureus [16] of 15.3%. For the same molecule, the MBC came to 2.5 µg/mL (≈ 3.68 µM) against Paenibacillus polymyxa [5]; 7 µg/mL (≈ 10.3 µM) with Bacillus cereus [6]; 280 µg/mL (≈ 412 µM) in the test with Enterococcus faecalis [7]; 2.5 µg/mL (≈ 3.68 µM) in [8]; 49 µg/mL (≈ 72.2 µM) in the test with Staphylococcus aureus [9]; 28 µg/mL (≈ 41.2 µM) with Staphylococcus aureus [10]. For the same molecule, the result with Escherichia coli [19] was inactive.

In general, MBC refers to the smallest concentration meeting the test's criterion for killing. The low end stands for more potent killing, the high end for less potent killing.

The values are drawn from ChEMBL document CHEMBL1671715, “Depolarization, bacterial membrane composition, and the antimicrobial action of ceragenins” (2010).
